Calls of active or inactive are those of the source.
Assays:
[1] = molecular target: T1, von Hippel-Lindau disease tumor suppressor/1-phosphatidylinositol 3-phosphate 5-kinase (Homo sapiens) (UniProt Q9Y2I7+P40337); assay: PROTAC activity at VHL/PIKfyve in human 22RV1 cells assessed as downregulation of PIKfyve expression at 10 to 3000 nM measured after 24 hrs by immunoblot analysis; assay type: cell-based; conditions: dose 10-3000 nM
Method in brief: (§1)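 22RV1, LNCaP or PC3 cells given increasing concentrations for 24 h; RIPA lysates immunoblotted for PIKfyve with GAPDH loading control, ECL detection.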

[2] = molecular target: T1, von Hippel-Lindau disease tumor suppressor/1-phosphatidylinositol 3-phosphate 5-kinase (Homo sapiens); assay: PROTAC activity at VHL/PIKfyve in human LNCaP cells assessed as downregulation of PIKfyve expression at 10 to 3000 nM measured after 24 hrs by immunoblot analysis; assay type: cell-based; conditions: dose 10-3000 nM; method in brief: as §1
[3] = molecular target: T1, von Hippel-Lindau disease tumor suppressor/1-phosphatidylinositol 3-phosphate 5-kinase (Homo sapiens); assay: PROTAC activity at VHL/PIKfyve in human PC-3 cells assessed as downregulation of PIKfyve expression at 10 to 3000 nM measured after 24 hrs by immunoblot analysis; assay type: cell-based; conditions: dose 10-3000 nM; method in brief: as §1
[4] = molecular target: T1, von Hippel-Lindau disease tumor suppressor/1-phosphatidylinositol 3-phosphate 5-kinase (Homo sapiens); assay: PROTAC activity at VHL/PIKfyve in human VCaP cells assessed as downregulation of PIKfyve expression at 300 nM measured after 4 hrs by TMT-labeled mass spectrometry; assay type: cell-based
Method in brief: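 VCaP cells plated 3×10^6 per well overnight, then DMSO or 300 nM for 4 h; TMT-labeled quantitative global proteomics, mass-spec quantification of PIKfyve and lipid kinases.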

[5] = molecular target: T1, von Hippel-Lindau disease tumor suppressor/1-phosphatidylinositol 3-phosphate 5-kinase (Homo sapiens); assay: PROTAC activity at VHL/PIKfyve in human VCaP cells assessed as induction of PIKfyve degradation by measuring half life at 100 nM by immunoblot analysis; assay type: cell-based
[6] = molecular target: T1, von Hippel-Lindau disease tumor suppressor/1-phosphatidylinositol 3-phosphate 5-kinase (Homo sapiens); assay: PROTAC activity at VHL/PIKfyve in human VCaP cells assessed as maximal induction of PIKfyve degradation incubated for 24 hrs by immunoblot analysis relative to control; assay type: cell-based
Method in brief: (§2)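 VCaP cells treated with increasing concentrations for 24 h; PIKfyve and GAPDH immunoblotted; percent remaining PIKfyve plotted to determine DC50 and Dmax.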

[7] = molecular target: T1, von Hippel-Lindau disease tumor suppressor/1-phosphatidylinositol 3-phosphate 5-kinase (Homo sapiens); assay: PROTAC activity at VHL/PIKfyve in human VCaP cells assessed as induction of PIKfyve degradation at 1 uM incubated for 24 hrs by immunoblot analysis; assay type: cell-based
Method in brief: (§3)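 VCaP cells treated 24 h at 0.1 or 1.0 µM; percent PIKfyve degradation determined by immunoblotting.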

[8] = molecular target: T1, von Hippel-Lindau disease tumor suppressor/1-phosphatidylinositol 3-phosphate 5-kinase (Homo sapiens); assay: PROTAC activity at VHL/PIKfyve in human VCaP cells assessed as induction of PIKfyve degradation at 0.1 uM incubated for 24 hrs by immunoblot analysis; assay type: cell-based; method in brief: as §3
[9] = molecular target: T1, von Hippel-Lindau disease tumor suppressor/1-phosphatidylinositol 3-phosphate 5-kinase (Homo sapiens); assay: PROTAC activity at VHL/PIKfyve in human VCaP cells assessed as induction of PIKfyve degradation at 0.1 to 1 uM incubated for 24 hrs by immunoblot analysis; assay type: cell-based; conditions: dose 0.1-1 µM
Method in brief: (§4)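 VCaP cells treated 24 h at 0.1 and 1 µM, with or without pretreatment by 1 µM bortezomib; PIKfyve and GAPDH immunoblotted.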

[10] = molecular target: T1, von Hippel-Lindau disease tumor suppressor/1-phosphatidylinositol 3-phosphate 5-kinase (Homo sapiens); assay: PROTAC activity at VHL/PIKfyve in human VCaP cells assessed as induction of PIKfyve degradation incubated for 24 hrs by immunoblot analysis; assay type: cell-based; method in brief: as §2
[11] = molecular target: T1, von Hippel-Lindau disease tumor suppressor/1-phosphatidylinositol 3-phosphate 5-kinase (Homo sapiens); assay: PROTAC activity at VHL/PIKfyve in human VCaP cells assessed as induction of PIKfyve degradation at 0.1 to 1 uM incubated for 24 hrs in presence of proteasome inhibitor, bortezomib by immunoblot analysis; assay type: cell-based; conditions: dose 0.1-1 µM; method in brief: as §4
[12] = molecular target: T1, von Hippel-Lindau disease tumor suppressor/1-phosphatidylinositol 3-phosphate 5-kinase (Homo sapiens); assay: PROTAC activity at VHL/PIKfyve in human VCaP cells assessed as induction of PIKfyve degradation at 0.1 to 0.3 uM incubated for 24 hrs in presence of PIKfyve inhibitor, apilimod by immunoblot analysis; assay type: cell-based; conditions: dose 0.1-0.3 µM
Method in brief: (§5)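 VCaP cells given increasing concentrations of degrader with or without warhead 1 or VHL ligand VL285 for 24 h; immunoblot of PIKfyve and GAPDH.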

[13] = molecular target: T1, von Hippel-Lindau disease tumor suppressor/1-phosphatidylinositol 3-phosphate 5-kinase (Homo sapiens); assay: PROTAC activity at VHL/PIKfyve in human VCaP cells assessed as induction of PIKfyve degradation at 0.1 to 0.3 uM incubated for 24 hrs in presence of VHL ligand, VL285 by immunoblot analysis; assay type: cell-based; conditions: dose 0.1-0.3 µM; method in brief: as §5
DU-145 [14] = assay: Induction of massive cytoplasmic vacuolization in human RFP-labeled DU-145 cells incubated for 24 hrs; assay type: functional, cell-based; conditions: dose 100-3000 nM
Method in brief: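 RFP-labeled DU145 cells treated 24 h (300 nM shown); vacuole area per cell quantified from images.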

PC-3 [15] = assay: Inhibition of autophagy in human PC-3 cells assessed as increase in LC3A/B expression incubated for 24 hrs by immunoblot analysis; assay type: functional, cell-based; conditions: dose 10-3000 nM
Method in brief: (§6)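 22RV1, LNCaP or PC3 cells (5% CO2, 37 °C) exposed to increasing concentrations for 24 h; RIPA lysates with protease/phosphatase inhibitors, 4–12% Bis-Tris SDS-PAGE, PVDF, milk block, immunoblotted for PIKfyve and autophagy markers LC3A/B and p62, ECL detection.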

LNCaP [16] = assay: Inhibition of autophagy in human LNCaP cells assessed as increase in LC3A/B expression incubated for 24 hrs by immunoblot analysis; assay type: functional, cell-based; conditions: dose 10-3000 nM; method in brief: as §6
CWR22R [17] = assay: Inhibition of autophagy in human 22Rv1 cells assessed as increase in LC3A/B expression incubated for 24 hrs by immunoblot analysis; assay type: functional, cell-based; conditions: dose 10-3000 nM; method in brief: as §6
PC-3 [18] = assay: Inhibition of autophagy in human PC-3 cells assessed as increase in p62 expression incubated for 24 hrs by immunoblot analysis; assay type: functional, cell-based; conditions: dose 10-3000 nM; method in brief: as §6
LNCaP [19] = assay: Inhibition of autophagy in human LNCaP cells assessed as increase in p62 expression incubated for 24 hrs by immunoblot analysis; assay type: functional, cell-based; conditions: dose 10-3000 nM; method in brief: as §6
CWR22R [20] = assay: Inhibition of autophagy in human 22Rv1 cells assessed as increase in p62 expression incubated for 24 hrs by immunoblot analysis; assay type: functional, cell-based; conditions: dose 10-3000 nM; method in brief: as §6
VCaP [21] = assay: Antiproliferative activity against human VCaP cells assessed as inhibition of cell proliferation incubated for 24 hrs followed by culturing in compound-free medium for 2 weeks by crystal violet staining based analysis; assay type: functional
Method in brief: (§7)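 VCaP cells exposed either 24 h then washed and chased 2 weeks in compound-free medium, or continuously for 2 weeks; long-term viability visualized by crystal violet staining; IC50 calculated for each condition.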

VCaP [22] = assay: Antiproliferative activity against human VCaP cells assessed as inhibition of cell proliferation incubated for 2 weeks by crystal violet staining based analysis; assay type: functional; conditions: 336 h; method in brief: as §7
VCaP [23] = assay: Antiproliferative activity against human VCaP cells assessed as inhibition of cell proliferation incubated for 4 hrs followed by culturing in compound-free medium for 2 weeks by crystal violet staining based analysis; assay type: functional
Method in brief: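 VCaP cells treated 4 h, compound removed, then cultured 2 weeks in drug-free medium; long-term viability by crystal violet staining.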

[24] = molecular target: T1, von Hippel-Lindau disease tumor suppressor/1-phosphatidylinositol 3-phosphate 5-kinase (Homo sapiens); assay: PROTAC activity at VHL/PIKfyve in human VCaP cells assessed as induction of PIKfyve degradation at 300 nM incubated for 4 hrs followed by culturing in compound-free medium for 72 hrs by immunoblot analysis; assay type: cell-based
Method in brief: (§8)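 VCaP cells treated 4 h, compounds removed, cultured 72 h in compound-free medium; whole cell lysates immunoblotted for PIKfyve, LC3A/B and GAPDH (RIPA lysis, 4–12% Bis-Tris gels, PVDF, ECL).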

VCaP [25] = assay: Inhibition of autophagy in human VCaP cells assessed as increase in LC3A/B expression at 300 nM incubated for 4 hrs followed by culturing in compound-free medium for 72 hrs by immunoblot analysis; assay type: functional, cell-based; method in brief: as §8
DU-145 [26] = assay: Induction of massive cytoplasmic vacuolization in human RFP-labeled DU-145 cells at 300 nM incubated for 4 hrs; assay type: functional, cell-based
Mus musculus = assay: In vivo induction of PIKfyve degradation in tumor of LTL-331R-xenografted CB17 mouse assessed as downregulation of PIKfyve expression at 4 to 10 mg/kg, ip for 4 days by western blot analysis; assay type: functional, organism-based; conditions: dose 4-10 mg/kg, time 4.0 day
Method in brief: (§9)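 LTL-331R prostate cancer PDX; IP once daily for 3 days at 4 or 10 mg/kg in 5% DMSO/95% of 40% hydroxypropyl-β-cyclodextrin (freshly dissolved); tumors collected 24 h after last dose on day 4; whole tumor lysate immunoblotted for PIKfyve, LC3A/B, GAPDH, or TUNEL in situ cell death staining.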

LTL-331R [27] = assay: Antitumor activity against human LTL-331R xenografted in CB17 mouse assessed as induction of tumor cell death at 4 to 10 mg/kg, ip for 4 days by TUNEL assay; assay type: functional, organism-based; conditions: dose 4-10 mg/kg, time 4.0 day; method in brief: as §9
LTL-331R [28] = assay: Antitumor activity against human LTL-331R xenografted in CB17 mouse assessed as inhibition of tumor cell proliferation at 15 mg/kg, ip at 5 days on and 2 days off regimen for 17 days by digital caliper analysis; assay type: functional, organism-based; conditions: time 17.0 day
Method in brief: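 LTL-331R PDX; once-daily IP dosing, 5 days on/2 days off for 17 days, vehicle 5% DMSO/95% of 40% hydroxypropyl-β-cyclodextrin; tumors measured at least twice weekly by caliper, volume (π/6)(L×W²); vehicle vs treated compared by two-tailed unpaired t test.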

T1 sequence (P40337 whole entry partner): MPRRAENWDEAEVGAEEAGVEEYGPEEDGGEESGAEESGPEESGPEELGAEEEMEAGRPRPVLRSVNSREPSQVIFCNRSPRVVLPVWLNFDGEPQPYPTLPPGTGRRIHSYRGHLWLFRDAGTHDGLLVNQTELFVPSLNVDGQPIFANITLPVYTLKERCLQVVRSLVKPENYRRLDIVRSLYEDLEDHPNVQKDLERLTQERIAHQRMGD
T1 sequence (Q9Y2I7 2-2098 limits assumed): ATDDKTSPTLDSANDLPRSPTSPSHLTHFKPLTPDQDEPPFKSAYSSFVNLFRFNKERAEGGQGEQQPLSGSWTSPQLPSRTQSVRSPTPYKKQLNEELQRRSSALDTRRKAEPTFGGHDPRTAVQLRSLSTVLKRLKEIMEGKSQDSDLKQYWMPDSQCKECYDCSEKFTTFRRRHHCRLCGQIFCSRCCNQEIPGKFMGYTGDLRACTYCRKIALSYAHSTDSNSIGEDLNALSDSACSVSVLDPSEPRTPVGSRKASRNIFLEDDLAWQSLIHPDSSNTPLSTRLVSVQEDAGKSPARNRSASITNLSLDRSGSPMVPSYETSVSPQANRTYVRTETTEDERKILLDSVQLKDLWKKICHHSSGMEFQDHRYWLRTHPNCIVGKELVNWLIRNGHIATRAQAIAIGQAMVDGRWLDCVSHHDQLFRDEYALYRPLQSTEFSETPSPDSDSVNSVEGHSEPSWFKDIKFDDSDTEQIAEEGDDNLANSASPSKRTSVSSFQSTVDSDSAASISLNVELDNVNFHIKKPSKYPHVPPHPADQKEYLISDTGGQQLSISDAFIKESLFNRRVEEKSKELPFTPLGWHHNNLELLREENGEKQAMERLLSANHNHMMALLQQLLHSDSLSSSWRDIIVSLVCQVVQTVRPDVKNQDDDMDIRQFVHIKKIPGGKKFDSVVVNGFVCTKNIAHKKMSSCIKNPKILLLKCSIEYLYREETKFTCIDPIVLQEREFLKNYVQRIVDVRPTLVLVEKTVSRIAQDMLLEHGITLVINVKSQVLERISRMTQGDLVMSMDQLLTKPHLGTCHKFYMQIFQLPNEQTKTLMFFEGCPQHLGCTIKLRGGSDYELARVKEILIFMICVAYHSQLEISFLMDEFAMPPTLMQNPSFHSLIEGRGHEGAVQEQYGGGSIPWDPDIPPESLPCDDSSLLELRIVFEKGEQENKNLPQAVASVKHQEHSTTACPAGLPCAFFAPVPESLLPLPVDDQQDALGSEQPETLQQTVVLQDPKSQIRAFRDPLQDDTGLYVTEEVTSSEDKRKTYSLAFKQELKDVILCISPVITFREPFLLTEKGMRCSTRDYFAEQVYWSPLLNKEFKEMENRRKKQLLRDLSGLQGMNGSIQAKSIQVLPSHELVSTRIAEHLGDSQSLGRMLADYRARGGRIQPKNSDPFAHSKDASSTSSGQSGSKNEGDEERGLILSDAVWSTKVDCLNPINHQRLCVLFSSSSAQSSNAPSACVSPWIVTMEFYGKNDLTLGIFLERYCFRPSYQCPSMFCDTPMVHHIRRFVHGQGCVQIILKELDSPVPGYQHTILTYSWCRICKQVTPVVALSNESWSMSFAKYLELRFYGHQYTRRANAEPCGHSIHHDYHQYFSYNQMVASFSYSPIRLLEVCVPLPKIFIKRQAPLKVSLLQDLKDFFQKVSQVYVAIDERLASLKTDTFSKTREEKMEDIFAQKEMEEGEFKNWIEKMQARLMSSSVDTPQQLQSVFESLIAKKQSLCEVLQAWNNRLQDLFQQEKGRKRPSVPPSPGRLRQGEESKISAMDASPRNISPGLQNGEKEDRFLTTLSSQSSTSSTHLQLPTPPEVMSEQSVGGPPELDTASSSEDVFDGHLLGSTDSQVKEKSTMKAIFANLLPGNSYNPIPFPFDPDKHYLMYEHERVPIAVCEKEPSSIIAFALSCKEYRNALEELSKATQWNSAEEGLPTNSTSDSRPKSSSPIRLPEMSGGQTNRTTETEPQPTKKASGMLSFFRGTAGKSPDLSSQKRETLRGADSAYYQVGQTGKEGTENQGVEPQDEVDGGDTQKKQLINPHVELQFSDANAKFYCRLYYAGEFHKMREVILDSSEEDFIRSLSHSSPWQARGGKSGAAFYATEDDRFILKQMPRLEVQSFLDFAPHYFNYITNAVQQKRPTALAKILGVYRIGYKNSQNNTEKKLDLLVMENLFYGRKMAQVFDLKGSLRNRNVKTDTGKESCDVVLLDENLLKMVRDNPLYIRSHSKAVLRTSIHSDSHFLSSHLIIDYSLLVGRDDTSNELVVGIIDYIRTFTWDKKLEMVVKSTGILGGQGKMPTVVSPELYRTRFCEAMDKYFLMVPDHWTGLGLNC

Cc1cccc(/C=N/Nc2cc(N3CCOCC3)nc(OCCc3ccc(NC(=O)CCCCC(=O)N[C@H](C(=O)N4C[C@H](O)C[C@H]4C(=O)NCc4ccc(-c5scnc5C)cc4)C(C)(C)C)cc3)n2)c1
97%: Activity [8]
1200 nM: IC50 (VCaP [23])
522 nM: IC50 (VCaP [21])
91%: Activity [7]
97.9%: Activity [6]
active: Activity [1] | Activity [2] | Activity [3] | Activity [4] | Activity [9] | Activity [10] Dose-Dependent Effect | Activity (DU-145 [14]) Dose-Dependent Effect | inhibition (PC-3 [15]) Dose-Dependent Effect | inhibition (LNCaP [16]) Dose-Dependent Effect | inhibition (CWR22R [17]) Dose-Dependent Effect | inhibition (PC-3 [18]) Dose-Dependent Effect | inhibition (LNCaP [19]) Dose-Dependent Effect | inhibition (CWR22R [20]) Dose-Dependent Effect | Activity [24] | inhibition (VCaP [25]) | Activity (DU-145 [26]) | Activity (Mus musculus) | Activity (LTL-331R [27]) | Activity (LTL-331R [28])
55.9 nM: IC50 (VCaP [22])
1.5 h: T1/2 [5]
inactive: Activity [11] | Activity [12] | Activity [13]
